pIC50: −log10 of the molar value. Several values for one entry are separate records, joined by “and”; a condition that tells them apart may be missing. Identical values can stand only once.

Broadly, the pIC50 is the IC50 on a negative log10 scale, so that one unit is a factor of ten. Usually T/C stands for the result in the treated group divided by that in the control group, in per cent.

One assay concerns L1210. In words: Inhibition of murine L1210 leukemia cell proliferation measured by the MTT assay. In kind it is functional, cell-based. Conditions: Mus musculus. An outline of the steps: (§1)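 Murine L1210 leukemia and B16 melanoma cells were grown in RPMI 1640 with 10% fetal calf serum, 2 mM L-glutamine, penicillin/streptomycin and 10 mM HEPES (pH 7.4). Cells were exposed to nine serial drug dilutions in triplicate for about four doubling times (L1210 48 h, B16 96 h), then read by microculture tetrazolium (MTT) assay. IC50 is the concentration halving optical density versus untreated controls, averaged over ≥2 independent experiments.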
A general note: Formazan colour is commonly taken as a measure of viable cells.
`CCCCCCCCCCCCN(C)C(=O)Oc1ccc2c(c1)c1cc3c(C(=O)NCCN(C)C)nccc3c(C)c1n2C` showed a pIC50 of 5.54.

Molecule `CCOC(=O)CCNC(=O)Oc1ccc2c(c1)c1cc3c(C(=O)NCCN(C)C)nccc3c(C)c1n2C` gave a pIC50 of 7.79.

Molecule `Cc1c2ccnc(C(=O)NCCN(C)C)c2cc2c3cc(OC(=O)CCCCC4CCSS4)ccc3n(C)c12` (stereo not given) had a pIC50 of 6.93.

`Cc1c2ccnc(C(=O)NCCN(C)C)c2cc2c3cc(OC(=O)CCCCC(=O)OCc4ccccc4)ccc3n(C)c12` gave a negative-log IC50 (pIC50) of 6.96.

Regarding `Cc1c2ccnc(C(=O)NCCN(C)C)c2cc2c3cc(OC(=O)NCCCC(=O)OCc4ccccc4)ccc3n(C)c12`, the pIC50 was 6.52.

In turn, `CCCCCCCCC(=O)Oc1ccc2c(c1)c1cc3c(C(=O)NCCN(C)C)nccc3c(C)c1n2C` gave a negative-log IC50 (pIC50) of 7.51.

Molecule `CCCCCCCCCCCCNC(=O)Oc1ccc2c(c1)c1cc3c(C(=O)NCCN(C)C)nccc3c(C)c1n2C` had a pIC50 of 6.09.

`Cc1c2ccnc(C(=O)NCCN(C)C)c2cc2c3cc(OC(=O)Cc4ccccc4)ccc3n(C)c12`: the pIC50 was 7.57.

Another assay deals with Mus musculus. In words: Long-term survivors among 7 mice infected with P388 leukemia, scored on day 60 at 20 mg/kg dose on day 1. In kind it is functional.
Settings: not given
An outline of the steps:
(§2)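 B6D2F1 mice in groups of 6–7 received 10^6 P388 cells ip on day 0. Dihydrochloride salts dissolved in water were injected iv on day 1 or on days 1, 5 and 9, at three doses and then five. Read-outs were % T/C (median survival treated/control × 100) and long-term survivors on day 60, both at the optimal dose (no toxic death, weight loss <20%).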
As to `Cc1c2ccnc(C(=O)NCCN(C)C)c2cc2c3cc(OC(=O)CCCCC(=O)OCc4ccccc4)ccc3n(C)c12`, the LTS was found to be 0.

In turn, `Cc1c2ccnc(C(=O)NCCN(C)C)c2cc2c3cc(OC(=O)NCCCC(=O)OCc4ccccc4)ccc3n(C)c12` yielded an LTS of 0.

For a further assay, the system named is Mus musculus. In words: Percent median survival time of mice injected with B16 melanoma, at a intraperitoneal compound dose of 5 mg/kg.
Settings: not given
In turn, `Cc1c2ccnc(C(=O)NCCN(C)C)c2cc2c3cc(OC(=O)CCCCC4CCSS4)ccc3n(C)c12` (stereo not given) yielded a T/C of 140%.

`Cc1c2ccnc(C(=O)NCCN(C)C)c2cc2c3cc(OC(=O)Cc4ccccc4)ccc3n(C)c12` displayed a T/C of 147%.

The subject of another assay is Mus musculus. In words: Long-term survivors among 7 mice infected with P388 leukemia, scored on day 60 at 10 mg/kg dose on day 1.
Settings: not given
In kind it is functional. The essentials: as §2
Turning to `CCCCCCCCCCCCN(C)C(=O)Oc1ccc2c(c1)c1cc3c(C(=O)NCCN(C)C)nccc3c(C)c1n2C`, the LTS is 0.

The molecule `Cc1c2ccnc(C(=O)NCCN(C)C)c2cc2c3cc(OC(=O)CCCCC4CCSS4)ccc3n(C)c12` (stereo not given) showed an LTS of 0.

Turning to `CCCCCCCCC(=O)Oc1ccc2c(c1)c1cc3c(C(=O)NCCN(C)C)nccc3c(C)c1n2C`, the LTS is recorded as 0.

In turn, `CCCCCCCCCCCCNC(=O)Oc1ccc2c(c1)c1cc3c(C(=O)NCCN(C)C)nccc3c(C)c1n2C` displayed an LTS of 0.

Consider `Cc1c2ccnc(C(=O)NCCN(C)C)c2cc2c3cc(OC(=O)Cc4ccccc4)ccc3n(C)c12`, for which the LTS is given as 0.

Another assay has as its system B16. Briefly: Inhibition of murine B16 melanoma cell proliferation measured by the MTT assay. In kind it is functional, cell-based. Conditions: Mus musculus. The essentials: as §1
`CCCCCCCCCCCCN(C)C(=O)Oc1ccc2c(c1)c1cc3c(C(=O)NCCN(C)C)nccc3c(C)c1n2C`: the pIC50 was 5.49.

As for `CCOC(=O)CCNC(=O)Oc1ccc2c(c1)c1cc3c(C(=O)NCCN(C)C)nccc3c(C)c1n2C`, the pIC50 is 8.24.

As for `Cc1c2ccnc(C(=O)NCCN(C)C)c2cc2c3cc(OC(=O)CCCCC4CCSS4)ccc3n(C)c12` (stereo not given), the negative logarithm of the IC50 (pIC50) is 7.85.

In turn, `Cc1c2ccnc(C(=O)NCCN(C)C)c2cc2c3cc(OC(=O)CCCCC(=O)OCc4ccccc4)ccc3n(C)c12` had a pIC50 of 7.23.

As to `Cc1c2ccnc(C(=O)NCCN(C)C)c2cc2c3cc(OC(=O)NCCCC(=O)OCc4ccccc4)ccc3n(C)c12`, the pIC50 was 7.53.

As for `CCCCCCCCC(=O)Oc1ccc2c(c1)c1cc3c(C(=O)NCCN(C)C)nccc3c(C)c1n2C`, the pIC50 is 7.68.

In the case of `CCCCCCCCCCCCNC(=O)Oc1ccc2c(c1)c1cc3c(C(=O)NCCN(C)C)nccc3c(C)c1n2C`, the negative-log IC50 (pIC50) is 5.64.

`Cc1c2ccnc(C(=O)NCCN(C)C)c2cc2c3cc(OC(=O)Cc4ccccc4)ccc3n(C)c12` had a pIC50 of 7.65.

The subject of the next assay is Mus musculus. Briefly: Percent median survival time of mice injected with P388 leukemia, at a intravenous compound dose of 5 mg/kg.
Settings: not given
Turning to `CCCCCCCCCCCCN(C)C(=O)Oc1ccc2c(c1)c1cc3c(C(=O)NCCN(C)C)nccc3c(C)c1n2C`, the T/C is on record as 100%.

The next assay relates to Mus musculus. Briefly: Long-term survivors among 7 mice infected with B16 melanoma, scored on day 90 at 20 mg/kg dose on day 1. In kind it is functional.
Settings: not given
`Cc1c2ccnc(C(=O)NCCN(C)C)c2cc2c3cc(OC(=O)CCCCC(=O)OCc4ccccc4)ccc3n(C)c12` yielded an LTS of 0.

As for `Cc1c2ccnc(C(=O)NCCN(C)C)c2cc2c3cc(OC(=O)NCCCC(=O)OCc4ccccc4)ccc3n(C)c12`, the LTS is recorded as 0.

A further assay deals with Mus musculus. In words: Long-term survivors among 7 mice infected with B16 melanoma, scored on day 90 at 10 mg/kg dose on day 1. Format: functional.
Settings: not given
Regarding `CCCCCCCCCCCCN(C)C(=O)Oc1ccc2c(c1)c1cc3c(C(=O)NCCN(C)C)nccc3c(C)c1n2C`, the LTS was found to be 0.

In the case of `Cc1c2ccnc(C(=O)NCCN(C)C)c2cc2c3cc(OC(=O)CCCCC4CCSS4)ccc3n(C)c12` (stereo not given), the LTS amounted to 0.

As to `CCCCCCCCC(=O)Oc1ccc2c(c1)c1cc3c(C(=O)NCCN(C)C)nccc3c(C)c1n2C`, the LTS is recorded as 0.

Take `CCCCCCCCCCCCNC(=O)Oc1ccc2c(c1)c1cc3c(C(=O)NCCN(C)C)nccc3c(C)c1n2C`: the LTS was determined as 0.

Consider `Cc1c2ccnc(C(=O)NCCN(C)C)c2cc2c3cc(OC(=O)Cc4ccccc4)ccc3n(C)c12`, for which the LTS is 0.

In another assay the test system is Mus musculus. Briefly: Percent median survival time of mice injected with P388 leukemia, at a subcutaneous compound dose of 10 mg/kg. In kind it is functional.
Settings: not given
As for `CCCCCCCCCCCCN(C)C(=O)Oc1ccc2c(c1)c1cc3c(C(=O)NCCN(C)C)nccc3c(C)c1n2C`, the T/C was determined as 103%.

The molecule `Cc1c2ccnc(C(=O)NCCN(C)C)c2cc2c3cc(OC(=O)CCCCC(=O)OCc4ccccc4)ccc3n(C)c12` had a T/C of 128%.

In turn, `Cc1c2ccnc(C(=O)NCCN(C)C)c2cc2c3cc(OC(=O)NCCCC(=O)OCc4ccccc4)ccc3n(C)c12` yielded a T/C of 93%.

Still in this assay, the particulars now being: 10 mg/kg.
Consider `Cc1c2ccnc(C(=O)NCCN(C)C)c2cc2c3cc(OC(=O)CCCCC4CCSS4)ccc3n(C)c12` (stereo not given), for which the T/C was 118% and 129%.

A further assay concerns Mus musculus. In words: Percent median survival time of mice injected with B16 melanoma, at a intraperitoneal compound dose of 40 mg/kg.
Settings: not given
Consider `CCCCCCCCCCCCN(C)C(=O)Oc1ccc2c(c1)c1cc3c(C(=O)NCCN(C)C)nccc3c(C)c1n2C`, for which the T/C was determined as 115%.

`Cc1c2ccnc(C(=O)NCCN(C)C)c2cc2c3cc(OC(=O)CCCCC(=O)OCc4ccccc4)ccc3n(C)c12`: the T/C stood at 102%.

`Cc1c2ccnc(C(=O)NCCN(C)C)c2cc2c3cc(OC(=O)NCCCC(=O)OCc4ccccc4)ccc3n(C)c12` yielded a T/C of 96%.

With `CCCCCCCCCCCCNC(=O)Oc1ccc2c(c1)c1cc3c(C(=O)NCCN(C)C)nccc3c(C)c1n2C`, the T/C is reported as 133%.

The test system of the next assay is Mus musculus. Briefly: Long-term survivors among 7 mice infected with P388 leukemia, scored on day 60 at 40 mg/kg dose on day 1. In kind it is functional.
Settings: not given
An outline of the steps:
as §2
As for `CCOC(=O)CCNC(=O)Oc1ccc2c(c1)c1cc3c(C(=O)NCCN(C)C)nccc3c(C)c1n2C`, the LTS was found to be 0.

For the next assay, the system named is Mus musculus. In words: Percent median survival time of mice injected with P388 leukemia, at a subcutaneous compound dose of 10 mg/kg on day 1, 5, 9. In kind it is functional.
Settings: not given
In turn, `CCCCCCCCC(=O)Oc1ccc2c(c1)c1cc3c(C(=O)NCCN(C)C)nccc3c(C)c1n2C` registered a T/C of 147%.

In turn, `CCCCCCCCCCCCNC(=O)Oc1ccc2c(c1)c1cc3c(C(=O)NCCN(C)C)nccc3c(C)c1n2C` returned a T/C of 107%.

Molecule `Cc1c2ccnc(C(=O)NCCN(C)C)c2cc2c3cc(OC(=O)Cc4ccccc4)ccc3n(C)c12` gave a T/C of 157%.

In another assay the test system is Mus musculus. Briefly: Long-term survivors among 7 mice infected with B16 melanoma, scored on day 90 at 40 mg/kg dose on day 1. In kind it is functional.
Settings: not given
As for `CCOC(=O)CCNC(=O)Oc1ccc2c(c1)c1cc3c(C(=O)NCCN(C)C)nccc3c(C)c1n2C`, the LTS was 0.

The subject of another assay is Mus musculus. In words: Percent median survival time of mice injected with B16 melanoma, at a intraperitoneal compound dose of 10 mg/kg.
Settings: not given
On to `CCOC(=O)CCNC(=O)Oc1ccc2c(c1)c1cc3c(C(=O)NCCN(C)C)nccc3c(C)c1n2C`, for which the T/C is 115%.

Molecule `CCCCCCCCC(=O)Oc1ccc2c(c1)c1cc3c(C(=O)NCCN(C)C)nccc3c(C)c1n2C` registered a T/C of 160%.

A further assay concerns Mus musculus. Briefly: Percent median survival time of mice injected with P388 leukemia, at a subcutaneous compound dose of 10 mg/kg on day 1. Format: functional.
Settings: not given
Molecule `CCCCCCCCC(=O)Oc1ccc2c(c1)c1cc3c(C(=O)NCCN(C)C)nccc3c(C)c1n2C` registered a T/C of 131%.

Molecule `CCCCCCCCCCCCNC(=O)Oc1ccc2c(c1)c1cc3c(C(=O)NCCN(C)C)nccc3c(C)c1n2C` had a T/C of 104%.

Molecule `Cc1c2ccnc(C(=O)NCCN(C)C)c2cc2c3cc(OC(=O)Cc4ccccc4)ccc3n(C)c12` yielded a T/C of 125%.

A further assay concerns Mus musculus. Briefly: Percent median survival time of mice injected with P388 leukemia, at a intravenous compound dose of 40 mg/kg.
Settings: not given
The molecule `CCOC(=O)CCNC(=O)Oc1ccc2c(c1)c1cc3c(C(=O)NCCN(C)C)nccc3c(C)c1n2C` showed a T/C of 97%.

The subject of another assay is Mus musculus. In words: Percent median survival time of mice injected with P388 leukemia, at a subcutaneous compound dose of 20 mg/kg. Format: functional.
Settings: not given
The molecule `CCOC(=O)CCNC(=O)Oc1ccc2c(c1)c1cc3c(C(=O)NCCN(C)C)nccc3c(C)c1n2C` had a T/C of 95%.

Regarding `Cc1c2ccnc(C(=O)NCCN(C)C)c2cc2c3cc(OC(=O)CCCCC(=O)OCc4ccccc4)ccc3n(C)c12`, the T/C is on record as 124%.

As to `Cc1c2ccnc(C(=O)NCCN(C)C)c2cc2c3cc(OC(=O)NCCCC(=O)OCc4ccccc4)ccc3n(C)c12`, the T/C is listed as 103%.

For the origin of these results see ChEMBL document CHEMBL1132144, “Synthesis of 9-O-substituted derivatives of 9-hydroxy-5, 6-dimethyl-6H-pyrido[4,3-b]carbazole-1-carboxylic acid (2-(dimethylamino)ethyl)amide and their 10- and 11-methyl analogues with improved antitumor activity” (J Med Chem, 1999).
